Laboratory results from ChEMBL document CHEMBL3808372, “Identification of quinones as novel PIM1 kinase inhibitors” (Bioorg Med Chem Lett, 2016).

Legend:
[1] = system: Tyrosine-protein kinase ABL1 (Homo sapiens), P00519 [T315I]; assay: Inhibition of human ABL1 kinase T315I mutant phosphorylation (229 to 512 amino acid residues) assessed as enzyme activity at 10 uM by KINOMEScan assay; set-up: scale not given: the % may be the effect or the level left
Procedure, shortened: (§1)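 Competition binding screen on a 100-kinase KINOMEscan panel, compound tested at a single 10 μM concentration. Primary binding read-out expressed as % Ctrl = (test compound signal − positive control signal)/(negative control signal − positive control signal) × 100, with lower values meaning stronger binding.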

[2] = molecular target: Tyrosine-protein kinase ABL1 (Homo sapiens) (UniProt P00519); assay: Inhibition of human ABL1 kinase phosphorylation (229 to 512 amino acid residues) assessed as enzyme activity at 10 uM by KINOMEScan assay; set-up: scale not given: the % may be the effect or the level left; procedure, shortened: as §1
[3] = molecular target: Activin receptor type-1B (Homo sapiens) (UniProt P36896); assay: Inhibition of human ACVR1B (187 to 505 amino acid residues) expressed in bacterial system assessed as enzyme activity at 10 uM by KINOMEScan assay; set-up: scale not given: the % may be the effect or the level left; procedure, shortened: as §1
[4] = molecular target: RAC-alpha serine/threonine-protein kinase (Homo sapiens) (UniProt P31749); assay: Inhibition of human Akt1 expressed in bacterial system assessed as enzyme activity at 10 uM by KINOMEScan assay; set-up: scale not given: the % may be the effect or the level left
Procedure, shortened: (§2)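 Commercial KINOMEscan binding panel of 100 kinases, test compound at 10 μM. Results are primary-screen binding interactions expressed as % Ctrl = (test compound signal − positive control signal)/(negative control signal − positive control signal) × 100. Lower % Ctrl means stronger binding.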

[5] = molecular target: Cyclin-dependent kinase 11B (Homo sapiens) (UniProt P21127); assay: Inhibition of human CDK11 (1 to 360 amino acid residues) assessed as enzyme activity at 10 uM by KINOMEScan assay expressed in bacterial system assessed as enzyme activity at 10 uM by KINOMEScan assay; set-up: scale not given: the % may be the effect or the level left; procedure, shortened: as §2
[6] = molecular target: Cyclin-dependent kinase 3 (Homo sapiens) (UniProt Q00526); assay: Inhibition of full length human CDK3 expressed in bacterial system assessed as enzyme activity at 10 uM by KINOMEScan assay; set-up: scale not given: the % may be the effect or the level left; procedure, shortened: as §1
[7] = molecular target: Cyclin-dependent kinase 7 (Homo sapiens) (UniProt P50613); assay: Inhibition of full length human CDK7 assessed as enzyme activity at 10 uM by KINOMEScan assay; set-up: scale not given: the % may be the effect or the level left; procedure, shortened: as §1
[8] = molecular target: Dual specificity tyrosine-phosphorylation-regulated kinase 1B (Homo sapiens) (UniProt Q9Y463); assay: Inhibition of full length human DYRK1B expressed in bacterial system assessed as enzyme activity at 10 uM by KINOMEScan assay; set-up: scale not given: the % may be the effect or the level left; procedure, shortened: as §1
[9] = molecular target: Insulin-like growth factor 1 receptor (Homo sapiens) (UniProt P08069); assay: Inhibition of human IGF1R (972 to 1294 amino acid residues) assessed as enzyme activity at 10 uM by KINOMEScan assay expressed in bacterial system assessed as enzyme activity at 10 uM by KINOMEScan assay; set-up: scale not given: the % may be the effect or the level left; procedure, shortened: as §2
[10] = molecular target: Tyrosine-protein kinase JAK3 (Homo sapiens) (UniProt P52333); assay: Inhibition of human JAK3 JH1 catalytic domain (781 to 1124 amino acid residues) assessed as enzyme activity at 10 uM by KINOMEScan assay; set-up: scale not given: the % may be the effect or the level left; procedure, shortened: as §1
[11] = molecular target: Mast/stem cell growth factor receptor Kit (Homo sapiens) (UniProt P10721); assay: Inhibition of human KIT (571 to 952 amino acid residues) expressed in bacterial system assessed as enzyme activity at 10 uM by KINOMEScan assay; set-up: scale not given: the % may be the effect or the level left; procedure, shortened: as §2
[12] = system: Mast/stem cell growth factor receptor Kit (Homo sapiens), P10721 [D816V]; assay: Inhibition of human KIT D816V mutant (571 to 952 amino acid residues) expressed in bacterial system assessed as enzyme activity at 10 uM by KINOMEScan assay; set-up: scale not given: the % may be the effect or the level left; procedure, shortened: as §2
[13] = system: Mast/stem cell growth factor receptor Kit (Homo sapiens), P10721 [V559D,T670I]; assay: Inhibition of human KIT V559D/T670I mutant (545 to 952 amino acid residues) expressed in bacterial system assessed as enzyme activity at 10 uM by KINOMEScan assay; set-up: scale not given: the % may be the effect or the level left; procedure, shortened: as §2
[14] = molecular target: Hepatocyte growth factor receptor (Homo sapiens) (UniProt P08581); assay: Inhibition of human MET (1010 to 1367 amino acid residues) expressed in bacterial system assessed as enzyme activity at 10 uM by KINOMEScan assay; set-up: scale not given: the % may be the effect or the level left; procedure, shortened: as §2
[15] = molecular target: Serine/threonine-protein kinase PAK 2 (Homo sapiens) (UniProt Q13177); assay: Inhibition of human PAK2 (151 to 525 amino acid residues) expressed in bacterial system assessed as enzyme activity at 10 uM by KINOMEScan assay; set-up: scale not given: the % may be the effect or the level left; procedure, shortened: as §1
[16] = molecular target: Serine/threonine-protein kinase PAK 4 (Homo sapiens) (UniProt O96013); assay: Inhibition of human PAK4 (144 to 438 amino acid residues) expressed in bacterial system assessed as enzyme activity at 10 uM by KINOMEScan assay; set-up: scale not given: the % may be the effect or the level left
Procedure, shortened: (§3)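 Single-concentration competition binding screen (KINOMEscan) across a 100-kinase panel at 10 μM. Primary binding read-out is reported as % of control: (test signal − positive-control signal)/(negative-control signal − positive-control signal) × 100. Lower values indicate stronger binding.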

[17] = molecular target: Platelet-derived growth factor receptor beta (Homo sapiens) (UniProt P09619); assay: Inhibition of human PDGFRB (582 to 1009 amino acid residues) expressed in bacterial system assessed as enzyme activity at 10 uM by KINOMEScan assay; set-up: scale not given: the % may be the effect or the level left; procedure, shortened: as §2
[18] = molecular target: 3-phosphoinositide-dependent protein kinase 1 (Homo sapiens) (UniProt O15530); assay: Inhibition of full length human PDPK1 expressed in bacterial system assessed as enzyme activity at 10 uM by KINOMEScan assay; set-up: scale not given: the % may be the effect or the level left; procedure, shortened: as §1
[19] = molecular target: Phosphatidylinositol 4,5-bisphosphate 3-kinase catalytic subunit alpha isoform (Homo sapiens) (UniProt P42336); assay: Inhibition of human PIK3CA (108 to 1068 amino acid residues) assessed as enzyme activity at 10 uM by KINOMEScan assay; set-up: scale not given: the % may be the effect or the level left; procedure, shortened: as §3
[20] = molecular target: Serine/threonine-protein kinase pim-1 (Homo sapiens, UniProt P11309); assay: Inhibition of human PIM1 (15 to 313 amino acid residues) expressed in bacterial system assessed as enzyme activity at 10 uM by KINOMEScan assay; set-up: scale not given: the % may be the effect or the level left; procedure, shortened: as §3
[21] = molecular target: Serine/threonine-protein kinase pim-3 (Homo sapiens) (UniProt Q86V86); assay: Inhibition of human PIM3 (16 to 317 amino acid residues) expressed in bacterial system assessed as enzyme activity at 10 uM by KINOMEScan assay; set-up: scale not given: the % may be the effect or the level left; procedure, shortened: as §3
[22] = molecular target: Protein kinase C epsilon type (Homo sapiens) (UniProt Q02156); assay: Inhibition of human PRKCE (378 to 737 amino acid residues) assessed as enzyme activity at 10 uM by KINOMEScan assay; set-up: scale not given: the % may be the effect or the level left; procedure, shortened: as §3
[23] = molecular target: Proto-oncogene tyrosine-protein kinase receptor Ret (Homo sapiens) (UniProt P07949); assay: Inhibition of human RET (713 to 1014 amino acid residues) expressed in bacterial system assessed as enzyme activity at 10 uM by KINOMEScan assay; set-up: scale not given: the % may be the effect or the level left; procedure, shortened: as §2
[24] = molecular target: Rho-associated protein kinase 2 (Homo sapiens) (UniProt O75116); assay: Inhibition of human ROCK2 (1 to 431 amino acid residues) assessed as enzyme activity at 10 uM by KINOMEScan assay; set-up: scale not given: the % may be the effect or the level left; procedure, shortened: as §3
[25] = molecular target: Serine/threonine-protein kinase pim-3 (Homo sapiens) (UniProt Q86V86); assay: Inhibition of PIM3 (unknown origin)
[26] = molecular target: Proto-oncogene tyrosine-protein kinase Src (Homo sapiens) (UniProt P12931); assay: Inhibition of SRC (unknown origin)

## O=C1C2=C(C(=O)c3c(O)ccc(O)c31)[C@@H](O)[C@@H](O)[C@@H](O)C2
[1]
  Activity: 95%
[2]
  Activity: 88%
[3]
  Activity: 90%
[4]
  Activity: 100%
[5]
  Activity: 86%
[6]
  Activity: 88%
[7]
  Activity: 88%
[8]
  Activity: 53%
[9]
  Activity: 100%
[10]
  Activity: 61%
[11]
  Activity: 76%
[12]
  Activity: 100%
[13]
  Activity: 86%
[14]
  Activity: 100%
[15]
  Activity: 57%
[16]
  Activity: 91%
[17]
  Activity: 100%
[18]
  Activity: 87%
[19]
  Activity: 99%
[20]
  Activity: 34%
[21]
  Activity: 36%
[22]
  Activity: 92%
[23]
  Activity: 100%
[24]
  Activity: 77%
[25]
  % of MOE kinase hits: 29%
[26]
  % of MOE kinase hits: 14%
